# Assay results reported in ChEMBL document CHEMBL1255300, “Pharmacodynamics of the antibacterial effect and emergence of resistance to tomopenem, formerly RO4908463/CS-023, in an in vitro pharmacokinetic model of Staphylococcus aureus infection” (Antimicrob Agents Chemother, 2008).
# Calls of active or inactive are those of the source. The rule behind the calls is not given here.
# Assays:
# Staphylococcus aureus [1] = experiment: Antibacterial activity against methicillin-resistant Staphylococcus aureus 33827 infected in in vitro pharmacokinetic model assessed as reduction in viable count at 750 mg, iv every 8 hrs measured after 36 hrs using 10^8 CFU/ml inoculum; format: functional
# How it was run: (§1)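 Single-compartment dilutional in vitro PK model, 10% Mueller-Hinton broth, 37°C, stirred, dilution 132 ml/h. […] Inoculum 10^6 CFU/ml (added 45 min pre-dose) or 10^8 CFU/ml (run overnight). Viable counts by spiral plating, beta-lactamase neutralization, detection limit 10^2 CFU/ml. At least triplicate.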
# Staphylococcus aureus [2] = experiment: Antibacterial activity against methicillin-resistant Staphylococcus aureus 33815 infected in in vitro pharmacokinetic model assessed as reduction in viable count at 1500 mg, iv every 8 hrs measured after 36 hrs using 10^8 CFU/ml inoculum; format: functional
# How it was run: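 PK model at 37°C in 10% MHB. […] A 0.5 McFarland suspension (1 ml) was added and the model run overnight to reach 10^8 CFU/ml before dosing. Counts were spiral-plated on nutrient agar with β-lactamase. Change in log CFU/ml was measured from time 0; at least triplicate.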
# Staphylococcus aureus [3] = experiment: Antibacterial activity against methicillin-resistant Staphylococcus aureus 33922 infected in in vitro pharmacokinetic model assessed as reduction in viable count at 1500 mg, iv every 8 hrs measured after 36 hrs using 10^8 CFU/ml inoculum; format: functional
# Staphylococcus aureus [4] = experiment: T>MIC for 3-log drop in count in methicillin-resistant Staphylococcus aureus 33827 in in vitro pharmacokinetic model after 24 hrs using 10^8 CFU/ml inoculum; format: functional
# Staphylococcus aureus [5] = experiment: AUBKC (0 to 24 hrs) in methicillin-sensitive Staphylococcus aureus 5956 infected in in vitro pharmacokinetic model at 750 mg, iv every 8 hrs using 10^6 CFU/ml inoculum; format: functional
# Staphylococcus aureus [6] = experiment: Antibacterial activity against methicillin-resistant Staphylococcus aureus 33815 by 10% MH broth method; format: functional
# How it was run: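 Broth dilution MIC per CLSI but in 10% Mueller-Hinton broth, using nondoubling dilutions.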
# Staphylococcus aureus [7] = experiment: Antibacterial activity against methicillin-resistant Staphylococcus aureus 33922 infected in in vitro pharmacokinetic model assessed as time required to 99% killing at 1500 mg, iv every 8 hrs using 10^8 CFU/ml inoculum; format: functional
# Staphylococcus aureus [8] = experiment: Antibacterial activity against methicillin-resistant Staphylococcus aureus 33820 by 10% MH broth method; format: functional
# How it was run: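 Broth dilution MIC per CLSI, run in 10% Mueller-Hinton broth at nondoubling dilutions.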
# Staphylococcus aureus [9] = experiment: Antibacterial activity against methicillin-sensitive Staphylococcus aureus 5956 by 10% MH broth method; format: functional
# How it was run: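 Broth dilution per CLSI, but in 10% Mueller-Hinton broth using nondoubling dilutions.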
# Staphylococcus aureus [10] = experiment: T>MIC in methicillin-sensitive Staphylococcus aureus 5956 infected in vitro pharmacokinetic model at 1500 mg, iv every 8 hrs; format: functional
# Staphylococcus aureus [11] = experiment: Antibacterial activity against methicillin-resistant Staphylococcus aureus 33827 infected in in vitro pharmacokinetic model assessed as time required to 99.9% killing at 1500 mg, iv every 8 hrs using 10^8 CFU/ml inoculum; format: functional; how it was run: as §1
# Staphylococcus aureus [12] = experiment: Antibacterial activity against methicillin-resistant Staphylococcus aureus 33829 in in vitro pharmacokinetic model assessed as viable count at 4 times of MIC; format: functional
# How it was run: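 Preexposure population analysis: time-zero model samples plated on nutrient agar without drug and with drug at multiples of the 10% broth MIC. Growth reported as log CFU/ml, detection limit 2 log10.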
# Staphylococcus aureus [13] = experiment: Antibacterial activity against methicillin-resistant Staphylococcus aureus 33922 in in vitro pharmacokinetic model assessed as viable count at 4 times of MIC; format: functional
# Staphylococcus aureus [14] = experiment: AUBKC (0 to 48 hrs) in methicillin-resistant Staphylococcus aureus 33827 infected in in vitro pharmacokinetic model at 1500 mg, iv every 8 hrs using 10^6 CFU/ml inoculum; format: functional
# How it was run: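 Single-compartment dilutional in vitro PK model at 37°C in 10% Mueller-Hinton broth, stirred, flow 132 ml/h. […] Inoculum 10^6 CFU/ml added 45 min before dosing, or 10^8 CFU/ml run overnight. Viable counts with β-lactamase neutralisation. AUBKC by log-linear trapezoidal rule, at least triplicate.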
# Staphylococcus aureus [15] = experiment: Antibacterial activity against methicillin-resistant Staphylococcus aureus 33815 infected in in vitro pharmacokinetic model assessed as reduction in viable count at 1500 mg, iv every 8 hrs measured after 48 hrs using 10^6 CFU/ml inoculum; format: functional
# How it was run: (§2)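 Single-compartment dilutional in vitro PK model, 37°C, stirred, in 10% Mueller-Hinton broth. […] Inoculum 10^6 CFU/ml from a 24-h plate culture was added 45 min before dosing. Viable counts by spiral plating on nutrient agar with β-lactamase neutralization. Log change was taken from time 0; detection limit 10^2 CFU/ml; at least triplicate.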
# Staphylococcus aureus [16] = experiment: Antibacterial activity against methicillin-resistant Staphylococcus aureus 33827 infected in in vitro pharmacokinetic model assessed as time required to 99.9% killing at 750 mg, iv every 8 hrs using 10^8 CFU/ml inoculum; format: functional; how it was run: as §1
# Staphylococcus aureus [17] = experiment: Antibacterial activity against methicillin-sensitive Staphylococcus aureus; format: functional
# Staphylococcus aureus [18] = experiment: Antibacterial activity against methicillin-resistant Staphylococcus aureus 33922 infected in in vitro pharmacokinetic model assessed as time required to 99.9% killing at 750 mg, iv every 8 hrs using 10^8 CFU/ml inoculum; format: functional
# Staphylococcus aureus [19] = experiment: Antibacterial activity against methicillin-sensitive Staphylococcus aureus 5956 infected in in vitro pharmacokinetic model assessed as reduction in viable count at 750 mg, iv every 8 hrs measured after 48 hrs using 10^6 CFU/ml inoculum; format: functional
# Staphylococcus aureus [20] = experiment: Antibacterial activity against methicillin-resistant Staphylococcus aureus 33921 infected in in vitro pharmacokinetic model assessed as reduction in viable count at 750 mg, iv every 8 hrs measured after 24 hrs using 10^6 CFU/ml inoculum; format: functional
# Staphylococcus aureus [21] = experiment: Antibacterial activity against methicillin-sensitive Staphylococcus aureus 5956 infected in in vitro pharmacokinetic model assessed as reduction in viable count at 750 mg, iv every 8 hrs measured after 36 hrs using 10^6 CFU/ml inoculum; format: functional
# Staphylococcus aureus [22] = experiment: T>MIC for 3-log drop in count in methicillin-resistant Staphylococcus aureus 33922 in in vitro pharmacokinetic model after 24 hrs using 10^6 CFU/ml inoculum; format: functional
# Staphylococcus aureus [23] = experiment: Antibacterial activity against methicillin-resistant Staphylococcus aureus 33922 assessed as viable count at 4 times of MIC after 48 hrs using 10^6 CFU/ml inoculum; format: functional, organism-based
# Staphylococcus aureus [24] = experiment: T>MIC for 1-log drop in count in methicillin-resistant Staphylococcus aureus 33829 in in vitro pharmacokinetic model after 24 hrs using 10^6 CFU/ml inoculum; format: functional
# Staphylococcus aureus [25] = experiment: Antibacterial activity against methicillin-resistant Staphylococcus aureus 33922 infected in in vitro pharmacokinetic model assessed as reduction in viable count at 1500 mg, iv every 8 hrs measured after 12 hrs using 10^6 CFU/ml inoculum; format: functional
# Staphylococcus aureus [26] = experiment: Antibacterial activity against methicillin-resistant Staphylococcus aureus 33921 infected in in vitro pharmacokinetic model assessed as reduction in viable count at 1500 mg, iv every 8 hrs measured after 12 hrs using 10^6 CFU/ml inoculum; format: functional; how it was run: as §1
# Staphylococcus aureus [27] = experiment: Antibacterial activity against methicillin-resistant Staphylococcus aureus 33815 infected in in vitro pharmacokinetic model assessed as reduction in viable count at 750 mg, iv every 8 hrs measured after 36 hrs using 10^6 CFU/ml inoculum; format: functional; how it was run: as §2
compound,measurement,setting,value
C[C@@H](O)[C@H]1C(=O)N2C(C(=O)O)=C(S[C@H]3C[C@@H](C(=O)N4CC[C@H](NC(=O)CNC(=N)N)C4)N(C)C3)[C@H](C)[C@H]12 [TOMOPENEM],log10CFU/ml,Staphylococcus aureus [1],5
same,log10CFU/ml,Staphylococcus aureus [2],3.9
same,log10CFU/ml,Staphylococcus aureus [3],5.2
same,fT>MIC,Staphylococcus aureus [4],59.3%
same,AUBC,Staphylococcus aureus [5],27.6 log10CFU/ml.hr
same,MIC,Staphylococcus aureus [6],6 µg/mL
same,Time,Staphylococcus aureus [7],16 h
same,MIC,Staphylococcus aureus [8],6 µg/mL
same,MIC,Staphylococcus aureus [9],0.04 µg/mL
same,fT>MIC,Staphylococcus aureus [10],100%
same,Time,Staphylococcus aureus [11],12 h
same,log10CFU/ml,Staphylococcus aureus [12],5.4
same,log10CFU/ml,Staphylococcus aureus [13],6
same,AUBC,Staphylococcus aureus [14],35.5 log10CFU/ml.hr
same,log10CFU/ml,Staphylococcus aureus [15],4.2
same,Time,Staphylococcus aureus [16],12 h
same,MIC50,Staphylococcus aureus [17],0.12 µg/mL
same,MIC90,Staphylococcus aureus [17],0.12 µg/mL
same,Time,Staphylococcus aureus [18],12 h
same,log10CFU/ml,Staphylococcus aureus [19],4.5
same,log10CFU/ml,Staphylococcus aureus [20],4
same,log10CFU/ml,Staphylococcus aureus [21],4.5
same,fT>MIC,Staphylococcus aureus [22],9.4%
same,Activity,Staphylococcus aureus [23],inactive
same,fT>MIC,Staphylococcus aureus [24],16.8%
same,log10CFU/ml,Staphylococcus aureus [25],4.2
same,log10CFU/ml,Staphylococcus aureus [26],3
same,log10CFU/ml,Staphylococcus aureus [27],4.2
